Most compounds without a hit are left out; they make up all but 3.1% or so of the library.
Hsp70 activator: transcriptional activators of Hsp70; activation, % at 10 µM; actives 0.04% (n = 200,000); AID 1203; HeLa Hsp70 promoter luciferase reporter, luminescence; scaled: vehicle 0, proteasome-inhibitor control 100%;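 active = activation above the mean across all tested compounds plus 3 SD, cutoff set per campaign, cut at about 5.5% in these data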;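 also: 100% = MG132 at 30 µM as the positive control and 0% = DMSO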
HKDC1 inhibitor: HKDC1 (human) hexokinase inhibition; AID 493160; actives 0.16% (n = 340,000); recombinant HKDC1, G6PDH/diaphorase resazurin coupled fluorescence; inhibition, % at 20 µM;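 active = inhibition above about 35% when tested at 20 µM, limit read from the data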;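 also: plate controls were DMSO wells with enzyme for no effect and DMSO wells lacking enzyme for full effect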
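Material – in-house recombinant HK5 (HKDC1) enzyme · Quantity – HKDC1 at 5 µg/mL · Buffer or medium – pH 8.0 Tris buffer with 10 mM MgCl2 · Reagent – glucose with 1 mM ATP · Dosing – single 20 µM dose · Times – reaction time 90 min, room temperature, protected from light · Technique – resorufin fluorescence at 613 nm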
HSP90 refold inh: blocks HSP90-mediated luciferase refolding in reticulocyte lysate | inhibition, % at 5.6 µM | Rabbit reticulocyte lysate, luciferase refolding luminescence, 3 h | actives 0.91% (n = 290,000);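 active = inhibition above the screen-wide mean plus 3 SD, computed separately per campaign, cut at about 16% in these data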;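 also: 0% = DMSO wells and 100% = 60 µM geldanamycin wells; inhibitors lower the luminescence because luciferase stays unfolded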
TbHK1 inh: T. brucei hexokinase 1 inhibition; recombinant TbHK1, G6PDH-coupled NADH A340; inhibition, % at 10 µM; actives 0.11% (n = 220,000); AID 1430;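 active = inhibition of 50% or more in the single-dose primary screen; inactive = inhibition below 50%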
HSF-1 act: increases HSF-1 driven luciferase reporter signal; AID 504408; NIH3T3-HGL HSF-1 luciferase reporter, MG132, 8 h; 100% = twice DMSO control signal; activation, % at 9 µM; actives 1.7% (n = 300,000);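 active = mean replicate activation of at least 50% with a set share of replicates each reaching 50%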;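 also: 0% = median of the neutral control wells and 100% = twice that signal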
HSF1 inhib: HSF1 inhibition. actives 0.77% (n = 300,000). NIH3T3-HGL HSE-luciferase, MG132-induced, luminescence 8 h; stronger effect = lower value. activity change, negative = inhibition, % at 7.5 µM (by protocol);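 active = more than half of replicate wells show activity change below -50%, luminescence cut by over half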;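 also: luciferase reports HSF-1 transcriptional activity via heat shock element; 0% = median of DMSO wells and -100% = zero luminescence signal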
* = called active by the depositor; . = no result given.

SMILES	Hsp70 activator	HKDC1 inhibitor	HSP90 refold inh	TbHK1 inh	HSF-1 act	HSF1 inhib
Cc1cc(C(=O)Nc2sc3c(c2C#N)CCC(C)C3)cs1 (centres undefined)	0	5	-6	-13	74*	23
CCOC(=O)C1C(=O)NC(C(=O)OCC)(C(=O)OCC)C1CC (centres undefined)	.	-3	.	.	.	.
CC(=O)c1ccc(NC(=O)c2noc(C)c2[N+](=O)[O-])cc1	.	-6	-3	.	-17	-12
O=[N+]([O-])c1ccc(-c2cnc(SC(c3ccccc3)c3ccccc3)[nH]2)cc1	1	18	5	-3	10	12
O=C(COc1ccc(F)cc1Br)N1CCc2ccccc21	0	-6	0	8	80*	23
O=C(O)C(c1ccccc1)C(O)c1ccc2c(c1)OCO2 (centres undefined)	.	-5	.	.	.	.
CCOc1ccc(N(CC(=O)Nc2ccccc2Cl)S(C)(=O)=O)cc1	.	3	2	.	-37	-22
Cc1csc(Nc2ccccc2)n1	0	-4	2	3	4	-3
NC(=O)c1nsc(C(=O)N(c2cccc(F)c2)C(C(=O)NC2CCCC2)c2ccco2)c1N (centres undefined)	.	0	-2	.	-84	-81*
Cc1ccc(NC(=O)COC(=O)/C=C/c2ccc(Br)o2)cc1S(=O)(=O)N(C)C	0	2	-1	-8	81*	56
O=C(O)c1ccccc1-c1nc2ccccc2[nH]1	0	-9	-1	3	60*	21
Nc1ccc(NC(=O)c2ccco2)c(Cl)c1	0	-9	-9	-3	56*	18
O=S(=O)(Nc1nc2ccccc2nc1Nc1cccc(S(=O)(=O)N2CCCCC2)c1)c1ccccc1	0	-5	-2	4	101*	70
CC(C)(C)OC(=O)C[C@H]1C/C=C\C[C@@H](CC(=O)NCCO)C(=O)N[C@H](Cc2ccccc2)COC1=O	.	-4	.	.	.	.
CCCCc1ccc(NC(=O)c2cnccn2)cc1	0	4	17*	-3	20	4
COc1ccc(/C=N/NC(=O)CNC(=O)c2ccncc2)cc1	.	-6	-2	.	-10	-4
O=C(O)c1ccccc1NC(=O)C1CCN(S(=O)(=O)c2cccc3nsnc23)CC1	.	-5	-5	.	-12	-15
OC(COCc1ccccc1)CN1CCN(c2ccccc2)CC1 (centres undefined)	0	-2	4	7	3	6
NNc1nc(-c2ccccc2)nc(-c2ccccc2)c1Br	.	0	.	.	-7	-4
COc1cc(C(=O)O/N=C(\N)c2ccccn2)cc(OC)c1OC	.	2	-2	0	19	13
Cc1nc(N2CCC(C)CC2)c2c(C)c(C(=O)Nc3cccc(C(F)(F)F)c3)sc2n1	0	0	1	-16	59*	20
CCn1c(C)c(C2=CCN(S(=O)(=O)c3ccc(C)cc3)CC2)c2ccccc21	0	-3	-1	-2	30	13
Cc1[nH]nc(C(=O)NN=Cc2ccccc2Cl)c1N=NN(C)C	.	3	.	.	.	.
C=C(CCC(=O)c1ccccc1)C(=O)c1ccccc1	0	17	4	1	103*	70
CCC1=CC(c2ccccc2)n2ncnc2N1 (centres undefined)	.	0	.	.	-88	-84*
SMILES	Hsp70 activator	HKDC1 inhibitor	HSP90 refold inh	TbHK1 inh	HSF-1 act	HSF1 inhib
Cc1nc(COC(=O)c2ccc(CO)cc2)cs1	0	-2	-4	4	-3	-1
O=C(c1nnsc1S(=O)c1ccc(Cl)cc1)N1CCOCC1 (centres undefined)	0	2	8	-6	267*	194
Cc1nn(Cc2ccccc2Cl)c(Cl)c1C(=O)NCCc1ccccc1	0	-8	-1	20	61*	41
COC(=O)C1=C(COc2ccccc2)NC(=O)NC1c1ccc(Cl)cc1 (centres undefined)	.	-2	.	.	53*	21
COc1ccc(-c2cc(C(=O)Nc3cc(C)ccc3O)no2)cc1	.	-4	-6	.	68*	23
CCCCCCCCOC(=O)c1nc(Cl)c(Cl)c(N)c1Cl	0	-6	3	21	-4	-5
Cc1cc2c(=Cc3ccc(N(C)C)cc3)c3ccccc3n2[n+]1C	.	-4	.	.	-5	-5
